High-throughput results as filed in PubChem BioAssay.
Sampled rows, rich in hits. Any-hit rate of the full collection: about 12%.
b-catenin transl = modulators of beta-catenin nuclear translocation; HeLa beta-catenin nuclear translocation, immunofluorescence imaging; nuclear translocation activity, % at 5 µM; 190,000 compounds, 0.3% hits;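 active = nuclear translocation activity above 50% at 5 µM, with a well cell count of 50 or more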;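 also: per-cell ratio of nuclear to cytoplasmic median beta-catenin stain intensity; plate controls were DMSO negative control for no effect and GSK-3 inhibitor IX positive control for full effect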
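Signal – beta-catenin immunofluorescence imaging with DAPI · Test system – human HeLa cell line · Dosing – 5 µM primary single dose, 0.1% DMSO, 0.02–20 µM confirmation series · Measure – % activation, nuclear-to-cytoplasmic median beta-catenin signal ratio per cell · Incubation – 24 h compound exposure at 37°C, 5% CO2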
CHOP inhibitor = CHOP inhibition in unfolded protein response; CHO-K1 CHOP-promoter luciferase, tunicamycin-induced, 15-18 h; inhibition, % at 10 µM; 220,000 compounds, 3.8% hits; AID 2732;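 active = compounds that reduced the stress-induced luciferase reporter signal by more than about 70% of percent inhibition, limit read from the data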;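 also: 0% = tunicamycin plus vehicle and 100% = wells without tunicamycin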
Dynein cargo inh = dynein cargo transport inhibition. 3617.4 mouse cells, GR-EGFP nuclear translocation imaging; test concentration mostly 20 µM; stimulated with dexamethasone, 1 µM; hits give low values. z-score, hits read low. 220,000 compounds, 0.47% hits;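 active = plate z-score of nuclear minus cytoplasmic receptor signal below a set negative limit, without overly bright fluorescence or cell loss, cut at about -3.5 in these data, passing the limit was not always enough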;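 also: z-score of nuclear minus cytoplasmic ring GR-EGFP intensity difference per well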
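Schedule: 48 h induction, then 1 h compound, then 30 min agonist, 37 °C. Buffer or medium: tetracycline-free induction medium containing charcoal-stripped FBS. Reagent: 1.0 µM final dexamethasone stimulus. Evaluation: nuclear versus cytoplasmic GR-EGFP signal, averaged per well. Signal: high-content fluorescence imaging after fixation.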
L major viab = inhibitors of Leishmania major promastigote growth; Leishmania major promastigotes, resazurin fluorescence viability; inhibition, % at 10 µM; 200,000 compounds, 9% hits; in the data active = inhibition above about 50%;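 also: promastigotes grown with compound for 44 hours at 28 °C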
Autophagy mod = modulators of autophagy; MEF GFP-LC3 puncta imaging; test concentration mostly 10 µM; calls only at 10 µM (by protocol); 190,000 compounds, 0.98% hits; AID 463193;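 active = percentage of spot-positive cells more than 3 SD above its plate mean, without a fluorescence outlier flag or 80% toxicity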;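 also: spot-positive cell cutoff set from DMSO-treated cells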
MT stabilizer = stabilizes microtubules in HeLa cells; HeLa tubulin immunostaining HCS, 24 h; share of cells brighter than vehicle mean+2SD; % tubulin-high responders, % at 10 µM; 200,000 compounds, 0.83% hits; AID 2205;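 active = plate Z-score above 3 for both tubulin-high and condensed-nucleus cell shares, with cell loss under 80%, at 10 µM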;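 also: anti alpha tubulin signal scored within the nucleus-defined area of each cell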
Starred values were filed as active, the others as inactive; i = inactive; nt = no result given; + = active, no number.

SMILES	b-catenin transl	CHOP inhibitor	Dynein cargo inh	L major viab	Autophagy mod	MT stabilizer
O=c1[nH]c(=S)n(-c2cccc(Cl)c2)c(O)c1/C=N/N1CCOCC1	1	6	0.19	nt	nt	nt
COc1cc(CNn2c(C)n[nH]c2=S)cc(Cl)c1OCc1ccc(F)cc1	-5	59	-0.082	0	i	3
CCOC(=O)C1(CCOc2ccccc2)CCN(Cc2nccn2CC)CC1	-1	56	-0.93	31	i	4
CCOC(=O)c1c(NC(=O)c2ccccc2C)sc2c1CC(C)(C)OC2	-11	60	-0.58	72*	i	1
CN(C)CCNC(=O)CN1C(=O)COc2ccc(C(C)(C)C)cc21	nt	41	-0.66	-6	i	2
CC(C)Oc1ccc(OCCCN2CCCCCC2)cc1	1	13	0.44	100*	i	2
Cn1c(/C(C#N)=C/C2CC=CCC2)nc2ccccc21 (stereo unspecified)	2	16	-1.6	79*	i	5
O=C(N/N=C/c1cc([N+](=O)[O-])ccc1O)c1ccc2c(c1)OCCO2	1	29	0.7	98*	i	9
Cc1nn(CC(=O)NCc2ccco2)c(C)c1[N+](=O)[O-]	2	-10	0.31	nt	nt	nt
Cc1cccc(-n2nnnc2SCC(=O)c2cc(C)n(Cc3ccco3)c2C)c1	0	6	-0.45	0	i	4
O=C(Nc1ccc(C(F)(F)F)cc1Cl)c1ccc(Cn2cc(Br)cn2)o1	2	73*	0.47	-8	i	2
COc1cccc(/C=N/NC(=S)Nc2cccc(C(=O)O)c2)c1O	0	17	0.49	-4	i	2
CCCCNC(=O)COc1ccccc1C(=O)c1cc(C#N)c(=O)n(CCOC)c1	-2	-16	-0.25	1	i	2
CCOC(=O)C1(Cc2ccccc2C(F)(F)F)CCN(C(C)COC)CC1 (stereo unspecified)	1	29	0.11	10	i	4
Cc1nn(Cc2c(Cl)cccc2Cl)c(C)c1NC(=O)c1cnn2c(C(F)F)cc(-c3ccccc3)nc12	0	52	0.36	67*	i	9
O=CNn1cnc2c(oc3nc(-c4ccccc4)cc(-c4ccco4)c32)c1=O	2	85*	0.77	-1	i	3
COc1ccc(-c2ccnc(SCC(=O)N3CCN(c4ccccc4)CC3)n2)cc1	0	28	0.62	nt	nt	nt
CCC(C)(C)n1nnnc1C(c1ccc2ncccc2c1)N1CCN(c2ccc(O)cc2)CC1 (stereo unspecified)	0	19	0.56	nt	nt	nt
Cc1ccc(C)c(S(=O)(=O)NCc2ccc(C(=O)N3CCC(Cc4ccccc4)CC3)cc2)c1	1	41	-1.1	27	i	2
CC(Sc1nc2cc(Cl)ccc2s1)C(=O)Nc1cccc(S(=O)(=O)N2CCOCC2)c1 (stereo unspecified)	0	11	-0.62	62*	i	2
CN(C)CCCN1C(=O)C2CCc3[nH]c4ccccc4c3C2C1=O (stereo unspecified)	0	-10	1.4	-5	i	2
Cc1cccc(NC(=O)Nc2nnc(N3CCCCC3C)s2)c1C (stereo unspecified)	nt	80*	0.59	-1	i	4
Cc1ccc(C)c(N(CC(=O)Nc2cc(Cl)ccc2Oc2ccccc2)S(C)(=O)=O)c1	nt	19	-1.7	52*	i	3
O=C(CCc1ccccc1)n1nc(-c2ccccc2)nc1NCc1ccco1	-1	5	-1.4	0	i	5
COc1cc(-c2nn3c(-c4ccccc4)nnc3s2)cc(OC)c1OC	-3	38	-0.49	20	+	2
SMILES	b-catenin transl	CHOP inhibitor	Dynein cargo inh	L major viab	Autophagy mod	MT stabilizer
CCOC(=O)c1sc2cc([N+](=O)[O-])cc(SCCO)c2c1N	0	24	-1.5	48	+	2
COc1ccc(S(=O)(=O)N2CCCN(CC(=O)Nc3ccc4c(c3)OCO4)CC2)cc1	nt	-2	4	15	i	3
CC(=O)NC1CC2CCCC(C1)N2CC(=O)N1CCCc2ccccc21 (stereo unspecified)	3	7	-0.15	-1	i	4
Cc1c(O)ccc2c(O)c(NC(=O)c3ccc4c(c3)CCC(C)(C)O4)c(=O)oc12	-5	-2	-0.43	nt	nt	nt
COC(=O)c1ccc(NC(=O)CSCc2ccc(C)cc2)cc1	2	-4	-0.47	4	i	1
Cc1nc([N+](=O)[O-])c(Sc2nc3ccccc3[nH]2)n1Cc1ccccc1	0	-7	-2.7	99*	i	1
CCOC(=O)Cn1nnnc1CN(CCc1ccccc1)Cc1cc2cc(CC)ccc2[nH]c1=O	-7	81*	-0.32	18	i	2
O=C(NC(=S)Nc1nc(-c2ccc(Br)cc2)cs1)c1ccco1	1	84*	-0.48	-5	i	2
CCOc1ccc(C(=O)NC(=S)Nc2ccccc2N2CCCCC2)cc1[N+](=O)[O-]	2	25	0.87	95*	i	2
CCC(C)NCCOCCOc1ccc(C)cc1OC (stereo unspecified)	-2	38	0.99	40	i	3
COc1ccc(-c2cc(C(=O)NCc3ccc(Cl)cc3)no2)cc1OC	0	73*	-0.7	1	i	4
CC(=O)Nc1ccc(NC(=O)CN(C)CCC#N)cc1	-7	5	2.2	4	i	2
CCCc1[nH]nc2c1C(c1ccc(O)cc1OCC)C(C#N)=C(N)O2 (stereo unspecified)	3	7	0.33	56*	i	5
CC1(C)C2CC=C(/C=N/NC(=O)C(N)=O)C1C2 (stereo unspecified)	-1	62	1.7	nt	nt	nt
Cc1ccc2nc(/C(C#N)=C\c3cc(O)ccc3[N+](=O)[O-])[nH]c2c1	-3	-16	-0.86	-3	i	1
O=C(NCc1ccncc1)C(=O)N/N=C/c1ccc(OCc2ccccc2)cc1	0	23	-0.013	-2	i	6
Cc1cc(N)n2ncc(-c3ccc(Cl)cc3)c2n1	4	37	-0.42	55*	i	3
S=C(Nc1ccccc1)c1nc2ccccc2s1	0	18	2.1	1	i	3
Oc1ccc(/C=N/Nc2ccc3ccccc3c2)c(O)c1	-3	56	-1.1	85*	i	4
CCC(C)Nc1nc(Cl)nc(NCCOc2ccccc2)n1 (stereo unspecified)	0	38	0.17	80*	i	3
CCN(c1cccc(C)c1)S(=O)(=O)c1ccc2c3c(cccc13)C(=O)N2	-3	57	0.81	99*	i	5
S=C(NC1CCCCC1)N1CCn2cccc2C1c1cccnc1 (stereo unspecified)	-2	5	1.3	98*	i	2
NC(=O)C1(N2CCCCC2)CCN(CC(=O)Nc2cc(Cl)ccc2Cl)CC1	1	76*	-1.1	9	i	1
Cc1ccc2[nH]c(=O)c3cc(C(=O)NCCN4CCN(C)CC4)sc3c2c1	2	16	-0.89	7	nt	2
COc1ccc(-c2cc(OC)c3ccccc3n2)cc1	-2	30	0.23	17	i	5
Cc1cnc(C(=O)OCC(=O)NCc2ccc3c(c2)OCO3)cn1	-1	-14	-0.023	-4	i	2
Cc1cccc(NC(=O)CSc2nc3c([nH]c4ccccc43)c(=O)n2C)c1	4	79*	-0.28	-3	i	2
CCOC(=O)C1=C(c2ccccc2)O/C(=C(\C(=O)OC)C(F)(F)F)S1	5	48	-0.052	-6	i	2
O=C(OC(C(=O)Nc1ccc(Cl)cc1C(F)(F)F)c1ccccc1)c1c(Cl)cccc1Cl (stereo unspecified)	3	29	-0.88	9	i	2
COc1cc(CNCCN2CCOCC2)ccc1OCc1ccc(Cl)cc1Cl	0	16	0.73	100*	i	4
